Laboratory results published in the EternaBench riboswitch data.

Tested on: MS2 coat protein
Assay: apparent Kd, MS2 coat protein; higher = weaker binding; RNA-MaP array; FMN 200 µM where present
How it was run: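 Apparent Kd: the median of filtered binding-curve fits from single clusters. Designs were transcribed on Illumina sequencing-chip clusters by stalled E. coli RNA polymerase and titrated with SNAP-549-labelled MS2 coat protein from 0.7 or 1.5 nM, doubling to 3 µM, in 100 mM Tris-HCl pH 7.5, 80 mM KCl, 4 mM MgCl2, BSA, DTT, yeast tRNA and Tween-20. Each series ran without and then with constant ligand, and green signal was normalised to red-channel RNA signal and control-cluster median Fmax.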

[1] = designed as: OFF switch for flavin mononucleotide, no ligand
[2] = ligand present: flavin mononucleotide, designed as: OFF switch for flavin mononucleotide
[3] = designed as: ON switch for flavin mononucleotide, no ligand
[4] = ligand present: flavin mononucleotide, designed as: ON switch for flavin mononucleotide

Sequence: GCUGCGCGAGGAUAUGCGGUUUGUGCUUUGGCCCAUGGCGUACAUGAGGAUCACCCAUGUAGAAGGCGUGUGGG
- apparent Kd [1]: 0.0135 µM
- apparent Kd [2]: 0.0138 µM

Sequence: GCUGGACAAGGAUAUACAUAACGUGCUUCGGCACGAGAUCUACAUGAGGAUCACCCAUGUAGAAGGUGUCCAGC
- apparent Kd [1]: 0.0148 µM
- apparent Kd [2]: 0.0292 µM

Sequence: GCUGUCGUAUGAGGAUAUGGUCAGCUUUGCUGACCAGAAGGCAUGUCAAUAGACAUGAGGAUCACCCAUGUAGUAAAGACAGCA
- apparent Kd [3]: 0.402 µM
- apparent Kd [4]: 0.039 µM

Sequence: GCUGUGGCAUGAGGAUAUGGUCACCUUUGGUGACCAGAAGGCAUGUCAAUAGACAUGAGGAUCACCCAUGUAGUUAACACAGCA
- apparent Kd [3]: 0.561 µM
- apparent Kd [4]: 0.0424 µM

Sequence: GCUUCACAUGAGGAUCACCCAUGUUUUCGGAGUCGAGGAUAUGGUCACUGUAAACAGUGGCCAGAAGGCGAGGAGC
- apparent Kd [3]: 0.0182 µM
- apparent Kd [4]: 0.0167 µM

Sequence: GCUUCUUAAUUUCAAACUUACGAUUCAGAAGGUGAAUUUUACACAUGAGGAUCACCCAUGUUACUCAAGGAUAUGAUUUGACUA
- apparent Kd [3]: 0.0187 µM
- apparent Kd [4]: 0.014 µM

Sequence: GGAAAACAUGAGGAUCACCCAUGUGAGGAUAUCGAUGUCCAGAGGGAGGUGCGGGACUCGAGAAGGCACUUGGA
- apparent Kd [1]: 0.0342 µM
- apparent Kd [2]: 0.0828 µM

Sequence: GGAAAGCAAGGAUAUACAAACAAACAAACAAACAAAAGGGAACAUGAGGAUCACCCAUGUAGAAGGUGCAAACA
- apparent Kd [1]: 0.0417 µM
- apparent Kd [2]: 0.0375 µM

Sequence: GGAAAUCAUGUAGGAUAUGCAUGGCGAAGCUACGCAGAAGGACAUGAGGAUCACCCAUGUUAGAGCGUCCGAGAAAGGAUGCAA
- apparent Kd [1]: 0.0432 µM
- apparent Kd [2]: 0.25 µM

Sequence: GGAACAACAUGAGGAUAUCGAUGAGUAUAGAGUCGAGAAGGCAUGUCAUAAGACAUGAGGAUCACCCAUGUAGUUACAAUACCA
- apparent Kd [3]: 1.01 µM
- apparent Kd [4]: 0.0693 µM

Sequence: GGAAGACAAAGUCUUCCAUUACGAACAUGAGGAUCACCCAUGUAGGAUAUGCUUCUCAAAGAGAAGCAGAAGGACAUGUGUCUU
- apparent Kd [1]: 0.0266 µM
- apparent Kd [2]: 0.134 µM

Sequence: GGAAGAGUAGGAUAUACAUGAGGAUCACCCAUGUCCUGGAGAAGCAAUUCGAUAUCCUGUAGAAGGACUAAUCU
- apparent Kd [1]: 0.04 µM
- apparent Kd [2]: 0.0361 µM

Sequence: GGACAUGAGGAUCACCCAUGUCGAACAUGAGGAUCACCCAUGUAGGAUAUGCUACUCAAAGAGUAGCAGAAGGACAUGUGCCUU
- apparent Kd [1]: 0.0537 µM
- apparent Kd [2]: 0.0512 µM

Sequence: GGACAUGUACAGAAGGGCAAUUUAUUUAUUGAUUAUUUAGUUCUGUUUUGCAGGAUAUGUAAAACAUGAGGAUCACCCAUGUCC
- apparent Kd [3]: 0.188 µM
- apparent Kd [4]: 0.105 µM

Sequence: GGACAUGUCGUUUACAUGAGGAUCACCCAUGUCGAUGGACAUGAGGAUAUCGAUACGAAUCGUAUCGAGAAGGCAUGCAUGUCC
- apparent Kd [3]: 0.0428 µM
- apparent Kd [4]: 0.0185 µM

Sequence: GGACAUUUACAGAAGGGCAAAUUUUUUAUUGAAUAUUUAGUUCUGUUUUGCAGGAUAUGUUUUACAUGAGGAUCACCCAUGUCC
- apparent Kd [3]: 0.0799 µM
- apparent Kd [4]: 0.0306 µM

Sequence: GGACGACACAUUAACAUGAGGAUCACCCAUGUCUCUUGACAUGAGGAUAUGGAUCCUAAUUGGAUCCAGAAGGCAUGGUCGUCC
- apparent Kd [3]: 1.13 µM
- apparent Kd [4]: 0.0935 µM

Sequence: GGACGGAAAGUGAGGAUAUGCUCUACCUCGGUAGAGCAGAAGGCACAUGAGGAUCACCCAUGUGAUUACUGUUC
- apparent Kd [1]: 0.0255 µM
- apparent Kd [2]: 0.184 µM

Sequence: GGACGGUUAGUGAGGAUAUGCUCUACCUCGGUAGAGCAGAAGGCACAUGAGGAUCACCCAUGUGAUAACUGUUC
- apparent Kd [1]: 0.0186 µM
- apparent Kd [2]: 0.0218 µM

Sequence: GGACGUCACAUCUACAUGAGGAUCACCCAUGUCUCUUGAUAUGAGGAUAUGUAUACGAAUCGUAUACAGAAGGCAUGGACGUCC
- apparent Kd [3]: 0.0269 µM
- apparent Kd [4]: 0.0288 µM

Sequence: GGACGUCACAUGAACAUGAGGAUCACCCAUGUAAAUUCUCAUGAGGAUAUGGAACCUAAUUGGUUCCAGAAGGCGUGGACGUCC
- apparent Kd [3]: 0.849 µM
- apparent Kd [4]: 0.489 µM

Sequence: GGACGUCACAUUUACAUGAGGAUCACCCAUGUCUCUUGACAUGAGGAUAUGUAUACUAAUUGUAUACAGAAGGCAUGGACGUCC
- apparent Kd [3]: 1.01 µM
- apparent Kd [4]: 0.168 µM

Sequence: GGACGUCAGAUUAACAUGAGGAUCACCCAUGUCUUUUGACAUGAGGAUAUGGAUCCUAAUUGGAUCCAGAAGGCAUGGACGUCC
- apparent Kd [3]: 1.12 µM
- apparent Kd [4]: 0.0949 µM

Sequence: GGAGAUACAUGAGGAUCACCCAUGUAGGAUAUCGGGCAUAUAUAUGGCGAAAGCCAUAUAUAUGCCGAGAAGGGCGUACACACC
- apparent Kd [1]: 0.00812 µM
- apparent Kd [2]: 0.00762 µM

Sequence: GGAGCACACAUUAACAUGAGGAUCACCCAUGUCAAAAGACAUGAGGAUAUGGAUCCGAAAAGGAUCCAGAAGGCAUGGCGCUCC
- apparent Kd [3]: 0.103 µM
- apparent Kd [4]: 0.0099 µM

Sequence: GGAGCACAUAUUAACAUGAGGAUCACCCAUGUCAAAAGACAUGAGGAUAUGGAUCCGAAAAGGAUCCAGAAGGCAUGGUGCUCC
- apparent Kd [3]: 0.268 µM
- apparent Kd [4]: 0.0143 µM

Sequence: GGAGCACGCACAGGAUAUCCGGCGGCGCUCGUCGGAGAAGGGUGACAUGAGGAUCACCCAUGUACGUGCAACCCAGUUUGAGAG
- apparent Kd [3]: 0.122 µM
- apparent Kd [4]: 0.0448 µM

Sequence: GGAGCACGCACAGGAUAUCCGGCGGCGCUCGUCGGAGAAGGGUGACAUGAGGAUCACCCAUGUACGUGCAACUCGGUUUGAGAG
- apparent Kd [3]: 0.105 µM
- apparent Kd [4]: 0.0492 µM
